Experimental data taken from ChEMBL document CHEMBL4689842, “EUbOPEN Chemogenomics Library wave 1” (2021).

Test system: U2OS
Assay: Multiplex assay against U2OS
Format: toxicity, cell-based
Settings: human
Method in brief: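 Live cells carried four stains from seeding: Hoechst33342, BioTracker Green Microtubule Cytoskeleton Dye, MitoTracker Red and Annexin V Alexa Fluor 680. They were imaged on a CQ1 microscope at 37°C and 5% CO2 after compound addition. Using CellPathfinder machine-learning gating, cells were split into Hoechst high-intensity objects or normal cells, normal cells into healthy, pyknosed or fragmented nuclei, and pyknosed cells into mitotic or apoptotic; tubulin, mitochondrial-mass and membrane-permeability phenotypes are per cents of healthy-nucleus cells.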

[1] = 12 h, 1 µM, compound concentration 1 uM, replicate 1
[2] = 12 h, 1 µM, compound concentration 1 uM, replicate 2
[3] = 12 h, 10 µM, compound concentration 10 uM, replicate 1
[4] = 12 h, 10 µM, compound concentration 10 uM, replicate 2
[5] = 24 h, 1 µM, compound concentration 1 uM, replicate 1
[6] = 24 h, 1 µM, compound concentration 1 uM, replicate 2
[7] = 24 h, 10 µM, compound concentration 10 uM, replicate 1
[8] = 24 h, 10 µM, compound concentration 10 uM, replicate 2
[9] = 48 h, 1 µM, compound concentration 1 uM, replicate 1
[10] = 48 h, 1 µM, compound concentration 1 uM, replicate 2
[11] = 48 h, 10 µM, compound concentration 10 uM, replicate 1
[12] = 48 h, 10 µM, compound concentration 10 uM, replicate 2

## Cl.Oc1ccc2c3c1O[C@H]1c4[nH]c5c(c4C[C@@]4(O)[C@@H](C2)N(CC2CC2)CC[C@]314)C[C@@]1(O)[C@H]2Cc3ccc(O)c4c3[C@@]1(CCN2CC1CC1)[C@H]5O4
[1]
  Population Apoptotic (%): 38%
  Population Fragmented Nuclei (%): 9%
  Population Healthy Nuclei (%): 79%
  Population Hoechst High Intensity Objects (%): 6%
  Population Membrane Permeable-Phenotype (%): 9%
  Population Mitochondria Different-Phenotype (%): 15%
  Population Mitotic Cells (%): 61%
  Population Normal (%): 93%
  Population Tubulin-Different-Phenotype (%): 14%
  Total Cell Count: 105
[2]
  Population Apoptotic (%): 42%
  Population Fragmented Nuclei (%): 3%
  Population Healthy Nuclei (%): 86%
  Population Hoechst High Intensity Objects (%): 9%
  Population Membrane Permeable-Phenotype (%): 10%
  Population Mitochondria Different-Phenotype (%): 19%
  Population Mitotic Cells (%): 57%
  Population Normal (%): 90%
  Population Pyknosed Nuclei (%): 10%
  Population Tubulin-Different-Phenotype (%): 17%
  Total Cell Count: 97
[3]
  Population Apoptotic (%): 57%
  Population Fragmented Nuclei (%): 14%
  Population Healthy Nuclei (%): 73%
  Population Hoechst High Intensity Objects (%): 6%
  Population Membrane Permeable-Phenotype (%): 6%
  Population Mitochondria Different-Phenotype (%): 10%
  Population Mitotic Cells (%): 42%
  Population Normal (%): 93%
  Population Pyknosed Nuclei (%): 12%
  Population Tubulin-Different-Phenotype (%): 3%
  Total Cell Count: 183
[4]
  Population Apoptotic (%): 93%
  Population Fragmented Nuclei (%): 12%
  Population Healthy Nuclei (%): 48%
  Population Hoechst High Intensity Objects (%): 7%
  Population Membrane Permeable-Phenotype (%): 52%
  Population Mitochondria Different-Phenotype (%): 26%
  Population Mitotic Cells (%): 6%
  Population Normal (%): 92%
  Population Pyknosed Nuclei (%): 38%
  Population Tubulin-Different-Phenotype (%): 89%
  Total Cell Count: 73
[5]
  Population Apoptotic (%): 30%
  Population Fragmented Nuclei (%): 7%
  Population Healthy Nuclei (%): 80%
  Population Hoechst High Intensity Objects (%): 3%
  Population Membrane Permeable-Phenotype (%): 6%
  Population Mitochondria Different-Phenotype (%): 12%
  Population Mitotic Cells (%): 69%
  Population Normal (%): 96%
  Population Pyknosed Nuclei (%): 11%
  Population Tubulin-Different-Phenotype (%): 9%
  Total Cell Count: 113
[6]
  Population Apoptotic (%): 25%
  Population Fragmented Nuclei (%): 3%
  Population Healthy Nuclei (%): 91%
  Population Hoechst High Intensity Objects (%): 4%
  Population Membrane Permeable-Phenotype (%): 10%
  Population Mitochondria Different-Phenotype (%): 13%
  Population Mitotic Cells (%): 75%
  Population Normal (%): 95%
  Population Pyknosed Nuclei (%): 4%
  Population Tubulin-Different-Phenotype (%): 18%
  Total Cell Count: 94
[7]
  Population Apoptotic (%): 55%
  Population Fragmented Nuclei (%): 9%
  Population Healthy Nuclei (%): 80%
  Population Hoechst High Intensity Objects (%): 3%
  Population Membrane Permeable-Phenotype (%): 3%
  Population Mitochondria Different-Phenotype (%): 8%
  Population Mitotic Cells (%): 45%
  Population Normal (%): 96%
  Population Pyknosed Nuclei (%): 10%
  Population Tubulin-Different-Phenotype (%): 5%
  Total Cell Count: 231
[8]
  Population Apoptotic (%): 76%
  Population Fragmented Nuclei (%): 13%
  Population Healthy Nuclei (%): 58%
  Population Hoechst High Intensity Objects (%): 13%
  Population Membrane Permeable-Phenotype (%): 48%
  Population Mitochondria Different-Phenotype (%): 33%
  Population Mitotic Cells (%): 23%
  Population Normal (%): 86%
  Population Pyknosed Nuclei (%): 28%
  Population Tubulin-Different-Phenotype (%): 77%
  Total Cell Count: 91
[9]
  Population Apoptotic (%): 22%
  Population Fragmented Nuclei (%): 4%
  Population Hoechst High Intensity Objects (%): 3%
  Population Membrane Permeable-Phenotype (%): 2%
  Population Mitochondria Different-Phenotype (%): 11%
  Population Mitotic Cells (%): 77%
  Population Normal (%): 96%
  Population Pyknosed Nuclei (%): 8%
  Population Tubulin-Different-Phenotype (%): 11%
  Total Cell Count: 107
[10]
  Population Apoptotic (%): 14%
  Population Fragmented Nuclei (%): 6%
  Population Healthy Nuclei (%): 87%
  Population Hoechst High Intensity Objects (%): 4%
  Population Membrane Permeable-Phenotype (%): 9%
  Population Mitochondria Different-Phenotype (%): 16%
  Population Mitotic Cells (%): 85%
  Population Normal (%): 95%
  Population Pyknosed Nuclei (%): 5%
  Population Tubulin-Different-Phenotype (%): 14%
  Total Cell Count: 96
[11]
  Population Apoptotic (%): 47%
  Population Fragmented Nuclei (%): 4%
  Population Healthy Nuclei (%): 89%
  Population Hoechst High Intensity Objects (%): 3%
  Population Membrane Permeable-Phenotype (%): 1%
  Population Mitochondria Different-Phenotype (%): 9%
  Population Mitotic Cells (%): 52%
  Population Normal (%): 96%
  Population Pyknosed Nuclei (%): 6%
  Population Tubulin-Different-Phenotype (%): 4%
  Total Cell Count: 365
[12]
  Population Apoptotic (%): 60%
  Population Fragmented Nuclei (%): 11%
  Population Healthy Nuclei (%): 73%
  Population Hoechst High Intensity Objects (%): 8%
  Population Membrane Permeable-Phenotype (%): 30%
  Population Mitochondria Different-Phenotype (%): 34%
  Population Mitotic Cells (%): 40%
  Population Normal (%): 91%
  Population Pyknosed Nuclei (%): 15%
  Population Tubulin-Different-Phenotype (%): 84%
  Total Cell Count: 129
